# Measurements published in ChEMBL document CHEMBL1156144, “Biaryl ethers as novel non-nucleoside reverse transcriptase inhibitors with improved potency against key mutant viruses” (J Med Chem, 2009).
# Columns and labels:
# [1] = target: Human immunodeficiency virus type 1 reverse transcriptase (Human immunodeficiency virus 1, UniProt Q72547, K103N); assay: Inhibition of RNA-dependent DNA polymerase activity of recombinant HIV reverse transcriptase K103N mutant assessed as BrdU incorporation by standard ECL assay
# [2] = test system: Human immunodeficiency virus; assay: Antiviral activity against HIV with reverse transcriptase K103N/G190A double mutant assessed as inhibition of viral replication relative to wild type; format: functional
# [3] = test system: Human immunodeficiency virus; assay: Antiviral activity against HIV with reverse transcriptase MDRC4 mutant assessed as inhibition of viral replication; format: functional, organism-based; settings: Human immunodeficiency virus 1
# [4] = test system: Human immunodeficiency virus; assay: Antiviral activity against HIV with reverse transcriptase K103N/Y181C double mutant infected in human MT2 cells assessed as inhibition of viral replication measuring p24 level after 3 days in presence of 10% fetal bovine serum; format: functional; settings: Human immunodeficiency virus 1, MT2, Serum, 72 h; read-out: CIC95
# How it was run: (§1)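 Multiple-cycle replication (Spread) assay in MT2 cells with H9IIIB-background mutant virus. Cells were infected overnight at moi ≈ 0.01 without compound, washed, then cultured 3 days across a range of compound concentrations in medium with 10% FBS. p24 was measured in supernatants. CIC95 is the lowest concentration inhibiting replication by ≥95%, reported as the geometric mean of ≥2 determinations.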
# [5] = test system: Human immunodeficiency virus; assay: Antiviral activity against HIV with reverse transcriptase K101E/Y181C/G190A mutant assessed as inhibition of viral replication; format: functional, organism-based; settings: Human immunodeficiency virus 1
# [6] = test system: Human immunodeficiency virus; assay: Antiviral activity against HIV with reverse transcriptase K101E/G190A double mutant assessed as inhibition of viral replication; format: functional, organism-based; settings: Human immunodeficiency virus 1
# [7] = test system: Human immunodeficiency virus; assay: Antiviral activity against HIV with reverse transcriptase V106A/G190A/F227L mutant assessed as inhibition of viral replication; format: functional, organism-based; settings: Human immunodeficiency virus 1
# [8] = test system: Human immunodeficiency virus; assay: Antiviral activity against HIV with reverse transcriptase CNDO mutant assessed as inhibition of viral replication; format: functional, organism-based; settings: Human immunodeficiency virus 1
# [9] = test system: Human immunodeficiency virus; assay: Antiviral activity against HIV with reverse transcriptase Y188L mutant assessed as inhibition of viral replication relative to wild type; format: functional
# [10] = Inhibition of RNA-dependent DNA polymerase activity of wild type HIV reverse transcriptase assessed as BrdU incorporation by standard ECL assay; parameters: species or system Human immunodeficiency virus
# How it was run: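 Purified recombinant wild-type RT polymerase activity was measured using a 500-nt heteropolymeric RNA template and a biotinylated DNA primer. BrdU incorporation was detected with a ruthenylated anti-BrdU antibody by electrochemiluminescence. Ki is the geometric mean of at least two determinations, each within 25% of the mean.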
# [11] = test system: Human immunodeficiency virus; assay: Antiviral activity against HIV with reverse transcriptase K103N mutant assessed as inhibition of viral replication; format: functional, organism-based; settings: Human immunodeficiency virus 1
# [12] = test system: Human immunodeficiency virus; assay: Antiviral activity against HIV with reverse transcriptase K103N/Y181C double mutant assessed as inhibition of viral replication; format: functional, organism-based; settings: Human immunodeficiency virus 1
# [13] = test system: Human immunodeficiency virus; assay: Antiviral activity against HIV with reverse transcriptase Y181C mutant assessed as inhibition of viral replication relative to wild type; format: functional
# [14] = test system: Human immunodeficiency virus; assay: Antiviral activity against HIV with reverse transcriptase G190S mutant assessed as inhibition of viral replication; format: functional, organism-based; settings: Human immunodeficiency virus 1
# [15] = test system: Human immunodeficiency virus; assay: Antiviral activity against HIV with reverse transcriptase K101E/G190A double mutant assessed as inhibition of viral replication relative to wild type; format: functional
# [16] = test system: Human immunodeficiency virus; assay: Antiviral activity against HIV with reverse transcriptase L100I mutant assessed as inhibition of viral replication relative to wild type; format: functional
# [17] = test system: Human immunodeficiency virus; assay: Antiviral activity against HIV with reverse transcriptase Y181C/G190A double mutant assessed as inhibition of viral replication relative to wild type; format: functional
# [18] = test system: Human immunodeficiency virus; assay: Antiviral activity against HIV with reverse transcriptase L100I mutant assessed as inhibition of viral replication; format: functional, organism-based; settings: Human immunodeficiency virus 1
# [19] = test system: Human immunodeficiency virus; assay: Antiviral activity against HIV with reverse transcriptase K103N/P225H double mutant assessed as inhibition of viral replication relative to wild type; format: functional
# [20] = test system: Human immunodeficiency virus; assay: Antiviral activity against HIV with reverse transcriptase K103N/G190A double mutant assessed as inhibition of viral replication; format: functional, organism-based; settings: Human immunodeficiency virus 1
# [21] = test system: Human immunodeficiency virus; assay: Antiviral activity against HIV with reverse transcriptase L100I/K103N double mutant assessed as inhibition of viral replication relative to wild type; format: functional
# [22] = test system: Human immunodeficiency virus; assay: Antiviral activity against HIV with reverse transcriptase MDRC4 mutant assessed as inhibition of viral replication relative to wild type; format: functional
# [23] = test system: Human immunodeficiency virus; assay: Antiviral activity against wild type HIV H9-3B infected in human MT2 cells assessed as inhibition of viral replication measuring p24 level after 3 days in presence of 10% fetal bovine serum; format: functional; settings: Human immunodeficiency virus 1, MT2, Serum; read-out: CIC95
# How it was run: (§2)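 Multiple-cycle spread assay in MT2 cells with wild-type H9IIIB virus. Cells were infected overnight at moi ≈ 0.01 without compound, washed, then cultured 3 days across varying compound concentrations in RPMI 1640 with 10% FBS or 50% NHS. p24 was measured in supernatants. CIC95 is the lowest concentration inhibiting replication ≥95%, as the geometric mean of ≥2 determinations.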
# [24] = test system: Human immunodeficiency virus; assay: Antiviral activity against HIV with reverse transcriptase Y181C mutant infected in human MT2 cells assessed as inhibition of viral replication measuring p24 level after 3 days in presence of 10% fetal bovine serum; format: functional; settings: Human immunodeficiency virus 1, MT2, Serum, 72 h; read-out: CIC95; how it was run: as §1
# [25] = test system: Human immunodeficiency virus; assay: Antiviral activity against HIV with reverse transcriptase K103N/Y181C/G190A mutant assessed as inhibition of viral replication; format: functional, organism-based; settings: Human immunodeficiency virus 1
# [26] = test system: Human immunodeficiency virus; assay: Antiviral activity against HIV with reverse transcriptase V106A/G190A/F227L mutant assessed as inhibition of viral replication relative to wild type; format: functional
# [27] = test system: Human immunodeficiency virus; assay: Antiviral activity against HIV with reverse transcriptase CNDO mutant assessed as inhibition of viral replication relative to wild type; format: functional
# [28] = test system: Human immunodeficiency virus; assay: Antiviral activity against HIV with reverse transcriptase G190A mutant assessed as inhibition of viral replication relative to wild type; format: functional
# [29] = test system: Human immunodeficiency virus; assay: Antiviral activity against HIV with reverse transcriptase G190A mutant assessed as inhibition of viral replication; format: functional, organism-based; settings: Human immunodeficiency virus 1
# [30] = test system: Human immunodeficiency virus; assay: Antiviral activity against HIV with reverse transcriptase K103N/Y181C/G190A mutant assessed as inhibition of viral replication relative to wild type; format: functional
# [31] = test system: Human immunodeficiency virus; assay: Antiviral activity against HIV with reverse transcriptase Y181C mutant assessed as inhibition of viral replication; format: functional, organism-based; settings: Human immunodeficiency virus 1
# [32] = test system: Human immunodeficiency virus; assay: Antiviral activity against HIV with reverse transcriptase G190S mutant assessed as inhibition of viral replication relative to wild type; format: functional
# [33] = test system: Human immunodeficiency virus; assay: Antiviral activity against HIV with reverse transcriptase Y188L mutant assessed as inhibition of viral replication; format: functional, organism-based; settings: Human immunodeficiency virus 1
# [34] = test system: Human immunodeficiency virus; assay: Antiviral activity against HIV with reverse transcriptase L100I/K103N double mutant assessed as inhibition of viral replication; format: functional, organism-based; settings: Human immunodeficiency virus 1
# [35] = test system: Human immunodeficiency virus; assay: Antiviral activity against HIV with reverse transcriptase K101E/Y181C/G190A mutant assessed as inhibition of viral replication relative to wild type; format: functional
# [36] = test system: Human immunodeficiency virus; assay: Antiviral activity against HIV with reverse transcriptase Y181C/G190A double mutant assessed as inhibition of viral replication; format: functional, organism-based; settings: Human immunodeficiency virus 1
# [37] = test system: Human immunodeficiency virus; assay: Antiviral activity against wild type HIV H9-3B infected in human MT2 cells assessed as inhibition of viral replication measuring p24 level after 3 days in presence of 50% normal human serum; format: functional; settings: Human immunodeficiency virus 1, H9-3B, 72 h, read-out: CIC95; how it was run: as §2
# [38] = test system: Human immunodeficiency virus; assay: Antiviral activity against HIV with reverse transcriptase K103N mutant assessed as inhibition of viral replication relative to wild type; format: functional
# [39] = test system: Human immunodeficiency virus; assay: Antiviral activity against HIV with reverse transcriptase K103N/P225H double mutant assessed as inhibition of viral replication; format: functional, organism-based; settings: Human immunodeficiency virus 1
# [40] = test system: Human immunodeficiency virus; assay: Antiviral activity against HIV with reverse transcriptase K103N mutant infected in human MT2 cells assessed as inhibition of viral replication measuring p24 level after 3 days in presence of 10% fetal bovine serum; format: functional; settings: Human immunodeficiency virus 1, MT2, Serum, 72 h; read-out: CIC95; how it was run: as §1
# [41] = test system: Human immunodeficiency virus; assay: Antiviral activity against HIV with reverse transcriptase K103N/Y181C double mutant assessed as inhibition of viral replication relative to wild type; format: functional
compound,measurement,setting,value
N#Cc1cc(Cl)cc(Oc2cc(OCc3n[nH]c4ncccc34)ccc2Cl)c1,Ki,[1],0.2 nM
same,fold change (FC),[2],2.18
same,IC50,[3],5.1 nM
same,IC95,[4],53 nM
same,IC50,[5],11.6 nM
same,IC50,[6],2.1 nM
same,IC50,[7],> 1000 nM
same,IC50,[8],1.1 nM
same,fold change (FC),[9],560.18
same,Ki,[10],0.1 nM
same,IC50,[11],1.6 nM
same,IC50,[12],23.6 nM
same,fold change (FC),[13],2.82
same,IC50,[14],4.8 nM
same,fold change (FC),[15],1.91
same,fold change (FC),[16],0.64
same,fold change (FC),[17],4.18
same,IC50,[18],0.7 nM
same,fold change (FC),[19],3.27
same,IC50,[20],2.4 nM
same,fold change (FC),[21],15
same,fold change (FC),[22],4.64
same,IC95,[23],10 nM
same,IC95,[24],22 nM
same,IC50,[25],30.9 nM
same,fold change (FC),[26],>909
same,fold change (FC),[27],1
same,fold change (FC),[28],1.64
same,IC50,[29],1.8 nM
same,fold change (FC),[30],28.09
same,IC50,[31],3.1 nM
same,fold change (FC),[32],4.36
same,IC50,[33],616 nM
same,IC50,[34],16.5 nM
same,fold change (FC),[35],10.55
same,IC50,[36],4.6 nM
same,IC95,[37],52 nM
same,fold change (FC),[38],1.45
same,IC50,[39],3.6 nM
same,IC95,[40],15 nM
same,fold change (FC),[41],21.45
